{"source": "ChEMBL document CHEMBL1121698", "about": "“Cyclic urea and thiourea derivatives as inducers of murine erythroleukemia differentiation” (1981)", "assay_type_in_all_cases": "functional, Mus musculus", "key": {"[1]": {"system": "Friend leukemia cell line", "experiment": "Cell growth of friend erythroleukemia cells measured as percentage of control on day 6 at a concentration of 2 mM", "outline": "(§1)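 Friend murine erythroleukemia clone 745A grown in suspension at 37 °C, 10% CO2, in DMEM with 15% fetal calf serum, streptomycin and penicillin. Agent added at seeding of exponentially growing cells (10^5 cells/mL), continuous exposure over twofold-graded concentrations. Cell numbers counted electronically on days 3 and 6, expressed relative to untreated control. At least two separate experiments.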"}, "[2]": {"system": "Friend leukemia cell line", "experiment": "The degree of erythroid maturation was measured by assessing the proportion of benzidine-positive cells at a concentration of 2 mM", "outline": "(§2)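 Friend erythroleukemia clone 745A cells seeded at 10^5 cells/mL in DMEM with 15% fetal calf serum at 37 °C, 10% CO2. Agent given at seeding, continuous exposure, twofold-graded concentrations; Me2SO positive control in each experiment. On day 6, hemoglobin-containing cells scored cytologically by staining with acid benzidine peroxide. Optimum concentration averaged from at least two experiments.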"}, "[3]": {"system": "Friend leukemia cell line", "experiment": "Percent of untreated control cell growth evaluated in friend leukemia cells on day 3 at a concentration of 2 mM", "outline": "as §1"}, "[4]": {"system": "Friend leukemia cell line", "experiment": "The degree of erythroid maturation was measured by assessing the proportion of benzidine-positive cells at a concentration of 4 mM", "conditions": "at 4 mM"}, "[5]": {"system": "Friend leukemia cell line", "experiment": "Percent of untreated control cell growth evaluated in friend leukemia cells on day 3 at a concentration of 4 mM", "conditions": "at 4 mM"}, "[6]": {"system": "Friend leukemia cell line", "experiment": "Cell growth of friend erythroleukemia cells measured as percentage of control on day 6 at a concentration of 4 mM", "conditions": "at 4 mM"}, "[7]": {"system": "Friend leukemia cell line", "experiment": "The degree of erythroid maturation was measured by assessing the proportion of benzidine-positive friend leukemia cells at a concentration of 4 mM", "outline": "as §2"}, "[8]": {"system": "Friend leukemia cell line", "experiment": "Percent of untreated control cell growth evaluated in friend leukemia cells on day 3 at a concentration of 0.1-10 mM", "outline": "as §1"}, "[9]": {"system": "Friend leukemia cell line", "experiment": "The degree of erythroid maturation was measured by assessing the proportion of benzidine-positive friend leukemia cells at a concentration of 0.1-10 mM", "outline": "as §2"}, "[10]": {"system": "Friend leukemia cell line", "experiment": "Cell growth of friend erythroleukemia cells measured as percentage of control on day 6 at a concentration of 0.1-10 mM", "outline": "as §1"}, "[11]": {"system": "Friend leukemia cell line", "experiment": "Cell growth of friend erythroleukemia cells measured as percentage of control on day 6 at a concentration of 16 mM", "outline": "as §1"}, "[12]": {"system": "Friend leukemia cell line", "experiment": "The degree of erythroid maturation was measured by assessing the proportion of benzidine-positive friend leukemia cells at a concentration of 16 mM", "outline": "as §2"}, "[13]": {"system": "Friend leukemia cell line", "experiment": "Percent of untreated control cell growth evaluated in friend leukemia cells on day 3 at a concentration of 16 mM", "outline": "as §1"}, "[14]": {"system": "Friend leukemia cell line", "experiment": "The degree of erythroid maturation was measured by assessing the proportion of benzidine-positive friend leukemia cells at a concentration of 2 mM", "outline": "as §2"}, "[15]": {"system": "Friend leukemia cell line", "experiment": "Percent of untreated control cell growth evaluated in friend leukemia cells on day 3 at a concentration of 105 mM", "outline": "as §1"}, "[16]": {"system": "Friend leukemia cell line", "experiment": "Effect on the replication and erythroid differentiation of friend leukemia cells on day 6 at a concentration of 210 mM"}, "[17]": {"system": "Friend leukemia cell line", "experiment": "The degree of erythroid maturation was measured by assessing the proportion of benzidine-positive cells at a concentration of 210 mM", "outline": "as §2"}, "[18]": {"system": "Friend leukemia cell line", "experiment": "Effect on the replication and erythroid differentiation of friend leukemia cells on day 3 at a concentration of 210 mM"}, "[19]": {"system": "Friend leukemia cell line", "experiment": "Cell growth of friend erythroleukemia cells measured as percentage of control on day 6 at a concentration of 105 mM", "outline": "as §1"}, "[20]": {"system": "Friend leukemia cell line", "experiment": "Cell growth of friend erythroleukemia cells measured as percentage of control on day 6 at a concentration of 1 mM", "outline": "as §1"}, "[21]": {"system": "Friend leukemia cell line", "experiment": "Percent of untreated control cell growth evaluated in friend leukemia cells on day 3 at a concentration of 1 mM", "outline": "as §1"}, "[22]": {"system": "Friend leukemia cell line", "experiment": "The degree of erythroid maturation was measured by assessing the proportion of benzidine-positive friend leukemia cells at a concentration of 1 mM", "outline": "as §2"}}}
{"smiles": "CN1CCCN=C1S", "values": [{"measurement": "Cell growth", "setting": "[1]", "result": 166, "unit": "%"}, {"measurement": "Benzidine positive cells", "setting": "[2]", "result": 22, "unit": "%"}, {"measurement": "Cell growth", "setting": "[3]", "result": 107, "unit": "%"}]}
{"smiles": "CN1CCCN(C)C1=S", "values": [{"measurement": "Benzidine positive cells", "setting": "[4]", "result": 83, "unit": "%"}, {"measurement": "Cell growth", "setting": "[5]", "result": 75, "unit": "%"}, {"measurement": "Cell growth", "setting": "[6]", "result": 135, "unit": "%"}]}
{"smiles": "O=C1NCCCCN1", "values": [{"measurement": "Cell growth", "setting": "[1]", "result": 104, "unit": "%"}, {"measurement": "Benzidine positive cells", "setting": "[2]", "result": 66, "unit": "%"}, {"measurement": "Cell growth", "setting": "[3]", "result": 93, "unit": "%"}]}
{"smiles": "CN1CCN(C)C1=O", "values": [{"measurement": "Benzidine positive cells", "setting": "[4]", "result": 92, "unit": "%"}, {"measurement": "Cell growth", "setting": "[5]", "result": 70, "unit": "%"}, {"measurement": "Cell growth", "setting": "[6]", "result": 73, "unit": "%"}]}
{"smiles": "CCN1CCCCN(CC)C1=O", "values": [{"measurement": "Cell growth", "setting": "[5]", "result": 40, "unit": "%"}, {"measurement": "Benzidine positive cells", "setting": "[7]", "result": 31, "unit": "%"}, {"measurement": "Cell growth", "setting": "[6]", "result": 131, "unit": "%"}]}
{"smiles": "CCCCN1CCCN(CCCC)C1=O", "values": [{"measurement": "Cell growth", "setting": "[8]", "result": "<5", "unit": "%"}, {"measurement": "Benzidine positive cells", "setting": "[9]", "result": "<1", "unit": "%"}, {"measurement": "Cell growth", "setting": "[10]", "result": "<1", "unit": "%"}]}
{"smiles": "O=C(N1CCCCC1)N1CCCCC1", "values": [{"measurement": "Cell growth", "setting": "[5]", "result": 28, "unit": "%"}, {"measurement": "Benzidine positive cells", "setting": "[7]", "result": 10, "unit": "%"}, {"measurement": "Cell growth", "setting": "[6]", "result": 33, "unit": "%"}]}
{"smiles": "CCN1CCN(CC)C1=O", "values": [{"measurement": "Cell growth", "setting": "[11]", "result": 140, "unit": "%"}, {"measurement": "Benzidine positive cells", "setting": "[12]", "result": 81, "unit": "%"}, {"measurement": "Cell growth", "setting": "[13]", "result": 36, "unit": "%"}]}
{"smiles": "CN1CCN(C)C1=S", "values": [{"measurement": "Cell growth", "setting": "[1]", "result": 95, "unit": "%"}, {"measurement": "Benzidine positive cells", "setting": "[2]", "result": 66, "unit": "%"}, {"measurement": "Cell growth", "setting": "[3]", "result": 102, "unit": "%"}]}
{"smiles": "CN1CCCN(C)C1=O", "values": [{"measurement": "Cell growth", "setting": "[1]", "result": 87, "unit": "%"}, {"measurement": "Benzidine positive cells", "setting": "[2]", "result": 92, "unit": "%"}, {"measurement": "Cell growth", "setting": "[3]", "result": 90, "unit": "%"}]}
{"smiles": "CCN1CCN(CC)C1=S", "values": [{"measurement": "Cell growth", "setting": "[1]", "result": 120, "unit": "%"}, {"measurement": "Benzidine positive cells", "setting": "[14]", "result": 84, "unit": "%"}, {"measurement": "Cell growth", "setting": "[3]", "result": 60, "unit": "%"}]}
{"smiles": "CN1CCCCN(C)C1=O", "values": [{"measurement": "Cell growth", "setting": "[5]", "result": 25, "unit": "%"}, {"measurement": "Benzidine positive cells", "setting": "[7]", "result": 92, "unit": "%"}, {"measurement": "Cell growth", "setting": "[6]", "result": 61, "unit": "%"}]}
{"smiles": "O=C1NCCCN1", "values": [{"measurement": "Benzidine positive cells", "setting": "[4]", "result": 15, "unit": "%"}, {"measurement": "Cell growth", "setting": "[5]", "result": 124, "unit": "%"}, {"measurement": "Cell growth", "setting": "[6]", "result": 121, "unit": "%"}]}
{"smiles": "CN1CCCCN(C)C1=S", "values": [{"measurement": "Cell growth", "setting": "[5]", "result": 64, "unit": "%"}, {"measurement": "Benzidine positive cells", "setting": "[7]", "result": 79, "unit": "%"}, {"measurement": "Cell growth", "setting": "[6]", "result": 73, "unit": "%"}]}
{"smiles": "O=C1NCCN1", "values": [{"measurement": "Benzidine positive cells", "setting": "[4]", "result": 4, "unit": "%"}, {"measurement": "Cell growth", "setting": "[5]", "result": 88, "unit": "%"}, {"measurement": "Cell growth", "setting": "[6]", "result": 108, "unit": "%"}]}
{"smiles": "CCN1CCCN(CC)C1=O", "values": [{"measurement": "Cell growth", "setting": "[5]", "result": 160, "unit": "%"}, {"measurement": "Benzidine positive cells", "setting": "[7]", "result": 70, "unit": "%"}, {"measurement": "Cell growth", "setting": "[6]", "result": 127, "unit": "%"}]}
{"smiles": "CN1CCCNC1=O", "values": [{"measurement": "Cell growth", "setting": "[1]", "result": 136, "unit": "%"}, {"measurement": "Benzidine positive cells", "setting": "[2]", "result": 50, "unit": "%"}, {"measurement": "Cell growth", "setting": "[3]", "result": 46, "unit": "%"}]}
{"smiles": "S=C1NCCN1", "note": "[ETHYLENE THIOUREA]", "values": [{"measurement": "Benzidine positive cells", "setting": "[4]", "result": 21, "unit": "%"}, {"measurement": "Cell growth", "setting": "[5]", "result": 128, "unit": "%"}, {"measurement": "Cell growth", "setting": "[6]", "result": 62, "unit": "%"}]}
{"smiles": "SC1=NCCCCN1", "values": [{"measurement": "Cell growth", "setting": "[1]", "result": 82, "unit": "%"}, {"measurement": "Benzidine positive cells", "setting": "[2]", "result": 42, "unit": "%"}, {"measurement": "Cell growth", "setting": "[3]", "result": 54, "unit": "%"}]}
{"smiles": "CN(C)C(=S)N(C)C", "values": [{"measurement": "Cell growth", "setting": "[1]", "result": 98, "unit": "%"}, {"measurement": "Benzidine positive cells", "setting": "[2]", "result": 79, "unit": "%"}, {"measurement": "Cell growth", "setting": "[3]", "result": 123, "unit": "%"}]}
{"smiles": "CCN(CC)C(=O)N(CC)CC", "values": [{"measurement": "Cell growth", "setting": "[1]", "result": 77, "unit": "%"}, {"measurement": "Benzidine positive cells", "setting": "[14]", "result": 68, "unit": "%"}, {"measurement": "Cell growth", "setting": "[3]", "result": 69, "unit": "%"}]}
{"smiles": "C[S+](C)[O-]", "note": "[DIMETHYL SULFOXIDE]", "values": [{"measurement": "Cell growth", "setting": "[15]", "result": 70, "unit": "%"}, {"measurement": "Cell growth", "setting": "[16]", "result": 110, "unit": "%"}, {"measurement": "Benzidine positive cells", "setting": "[4]", "result": 75, "unit": "%"}, {"measurement": "Benzidine positive cells", "setting": "[17]", "result": 94, "unit": "%"}, {"measurement": "Cell growth", "setting": "[18]", "result": 72, "unit": "%"}, {"measurement": "Cell growth", "setting": "[19]", "result": 120, "unit": "%"}]}
{"smiles": "CCN1CCCN(CC)C1=S", "values": [{"measurement": "Cell growth", "setting": "[20]", "result": 97, "unit": "%"}, {"measurement": "Cell growth", "setting": "[21]", "result": 45, "unit": "%"}, {"measurement": "Benzidine positive cells", "setting": "[22]", "result": 61, "unit": "%"}]}
{"smiles": "SC1=NCCCN1", "values": [{"measurement": "Cell growth", "setting": "[1]", "result": 44, "unit": "%"}, {"measurement": "Benzidine positive cells", "setting": "[2]", "result": 14, "unit": "%"}, {"measurement": "Cell growth", "setting": "[3]", "result": 144, "unit": "%"}]}
{"smiles": "CCN(CC)C(=S)N(CC)CC", "values": [{"measurement": "Cell growth", "setting": "[8]", "result": "<4", "unit": "%"}, {"measurement": "Benzidine positive cells", "setting": "[9]", "result": "<1", "unit": "%"}, {"measurement": "Cell growth", "setting": "[10]", "result": "<1", "unit": "%"}]}
